The source of these data is ChEMBL document CHEMBL3817796, “Discovery of Novel 15-Lipoxygenase Activators To Shift the Human Arachidonic Acid Metabolic Network toward Inflammation Resolution” (J Med Chem, 2016).

For assay [1], the target named is T1, Polyunsaturated fatty acid lipoxygenase ALOX15 (Homo sapiens) (UniProt P16050).
T1 sequence (whole entry): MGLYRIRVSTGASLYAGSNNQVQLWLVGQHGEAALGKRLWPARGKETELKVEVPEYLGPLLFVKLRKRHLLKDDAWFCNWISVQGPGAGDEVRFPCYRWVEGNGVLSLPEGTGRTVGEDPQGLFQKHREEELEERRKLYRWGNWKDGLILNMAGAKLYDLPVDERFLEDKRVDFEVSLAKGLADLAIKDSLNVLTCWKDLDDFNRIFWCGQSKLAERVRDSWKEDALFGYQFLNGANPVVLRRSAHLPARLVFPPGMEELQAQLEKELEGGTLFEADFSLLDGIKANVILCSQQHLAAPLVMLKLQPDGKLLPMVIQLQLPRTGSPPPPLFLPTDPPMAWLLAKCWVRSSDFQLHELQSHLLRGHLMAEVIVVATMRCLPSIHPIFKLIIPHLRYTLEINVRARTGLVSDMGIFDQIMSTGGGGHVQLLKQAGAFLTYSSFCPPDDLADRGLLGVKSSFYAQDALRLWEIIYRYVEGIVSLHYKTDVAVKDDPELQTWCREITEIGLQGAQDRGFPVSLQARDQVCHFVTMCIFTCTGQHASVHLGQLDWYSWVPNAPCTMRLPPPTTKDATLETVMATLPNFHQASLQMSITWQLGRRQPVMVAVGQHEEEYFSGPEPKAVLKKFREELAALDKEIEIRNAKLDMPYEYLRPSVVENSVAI
The experiment in a line: Activation of 15-LOX in human whole blood assessed as reduction in PGE2 production at 100 uM pre-incubated for 20 mins before stimulation with LPS and A23187 for 120 mins in presence of 2 uM 5-LOX inhibitor Zileuton by LC-MS/MS method. It is filed as tissue-based. In outline:
(§1)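 Human blood preincubated 20 min at 37 °C with DMSO vehicle or compound in DMSO. LPS added at 100 μg/mL for 24 h at 37 °C, then A23187 at 20 μg/mL final. Samples frozen in liquid nitrogen at time points, lysed by freeze–thaw, with PGB2 internal standard. Analysed by C18 LC-MRM MS, negative ion. Change = control-normalized concentration minus 1, ×100%; 120 min value from AUC.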

The target of assay [2] is T2, Prostaglandin G/H synthase 2 (Homo sapiens) (UniProt P35354).
T2 sequence (whole entry): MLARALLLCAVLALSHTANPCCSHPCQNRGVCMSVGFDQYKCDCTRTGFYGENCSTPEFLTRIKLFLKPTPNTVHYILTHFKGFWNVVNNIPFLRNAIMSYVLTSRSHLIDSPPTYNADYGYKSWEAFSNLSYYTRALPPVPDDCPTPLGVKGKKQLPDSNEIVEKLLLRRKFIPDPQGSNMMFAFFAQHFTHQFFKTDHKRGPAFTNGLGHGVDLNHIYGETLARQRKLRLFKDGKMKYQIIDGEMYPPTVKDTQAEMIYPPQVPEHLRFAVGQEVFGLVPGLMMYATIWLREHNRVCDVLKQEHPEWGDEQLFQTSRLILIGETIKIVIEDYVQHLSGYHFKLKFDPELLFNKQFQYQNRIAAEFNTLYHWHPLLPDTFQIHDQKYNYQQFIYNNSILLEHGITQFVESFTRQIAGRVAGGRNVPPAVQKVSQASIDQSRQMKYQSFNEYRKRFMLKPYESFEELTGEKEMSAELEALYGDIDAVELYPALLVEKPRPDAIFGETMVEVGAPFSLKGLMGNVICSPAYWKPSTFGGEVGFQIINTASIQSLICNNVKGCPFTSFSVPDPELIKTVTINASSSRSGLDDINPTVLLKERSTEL
The experiment in a line: Activation of COX2 (unknown origin) assessed as PGG2 to PGH2 conversion by measuring N,N,N',N'-tetramethyl-p-phenylenediamine oxidation at 100 uM by spectrophotometry.

The target of assay [3] is T1, Polyunsaturated fatty acid lipoxygenase ALOX15 (Homo sapiens). The experiment in a line: Activation of 15-LOX in human whole blood assessed as reduction in TXB2 production at 100 uM pre-incubated for 20 mins before stimulation with LPS and A23187 for 120 mins in presence of 2 uM 5-LOX inhibitor Zileuton by LC-MS/MS method. It is filed as tissue-based. In outline:
as §1

Assay [4] shares this target. The experiment in a line: Activation of 15-LOX in human whole blood assessed as increase in 15-HETE production at 100 uM pre-incubated for 20 mins before stimulation with LPS and A23187 for 120 mins in presence of 2 uM […] inhibitor Zileuton by LC-MS/MS method. It is filed as tissue-based. The gist of the method:
as §1

The test system of assay [5] is Blood. Put plainly: Reduction in LTB4 in production in human whole blood at 100 uM pre-incubated for 20 mins before stimulation with LPS and A23187 for 120 mins by LC-MS/MS method. Format: functional. Set-up: scale not given: the % may be the effect or the level left. In outline: as §1
Assay [6] has as its target T3, Polyunsaturated fatty acid lipoxygenase ALOX15 (Homo sapiens, UniProt P16050).
T3 sequence (P16050 whole entry): T1 sequence (whole entry)
Put plainly: Activation of wild-type His6-tagged human 15-LOX expressed in Escherichia coli Rosetta DE3 assessed as 15-HpETE formation pre-incubated for 1 min before arachidonic acid substrate addition by cell free assay.

The target of assay [7] is T1, Polyunsaturated fatty acid lipoxygenase ALOX15 (Homo sapiens). Put plainly: Activation of 15-LOX in human whole blood assessed as 15-HETE production at 100 uM pre-incubated for 20 mins before stimulation with LPS and A23187 for 120 mins in presence of 2 uM 5-LOX inhibitor Zileuton by LC-MS/MS method. It is filed as tissue-based. In outline:
as §1

For assay [8] the target is unchanged. The experiment in a line: Activation of 15-LOX in human PMN assessed as 15-HETE production at 6.2 to 40 uM pre-incubated for 15 mins before A23187, Ca2+ and Mg2+ stimulation for 1 hr by LC-MS method. In outline: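 PMNs preincubated 15 min at 37 °C with compound or vehicle, then stimulated 1 h at 37 °C with 10 μM A23187 plus 2 mM Ca2+ and 2 mM Mg2+. Reactions stopped with cold methanol. Eicosanoids quantified by LC-MS.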

For assay [9] the target is unchanged. The experiment in a line: Activation of 15-LOX in human whole blood assessed as reduction in LTB4 production at 100 uM pre-incubated for 20 mins before stimulation with LPS and A23187 for 120 mins in presence of 2 uM […] inhibitor Zileuton by LC-MS/MS method. Format: tissue-based. In outline: as §1

Active and inactive are the calls of the source. The rule behind the calls is not given here.

As a reminder, the AC50 is the midpoint of the concentration-response curve, whichever way the signal moves. Take `CN1CCN(CC(=O)N2N=C3/C(=C/c4ccccc4)CCCC3C2c2ccccc2)CC1` (centres undefined): the result in [1], in [3], in assay [4], in assay [8] and in assay [9] was Active. The Activity was under 5% in assay [2], 52% in assay [5] and 36% in [7]. For the same compound, in assay [6], the AC50 was 6.8 µM.
